# Screening results as filed in PubChem.
# OX1R antag-1: antagonists of human orexin 1 receptor (OX1R); inhibition, % at 6.6 µM; actives 1.8% (n = 330,000); OX1R-expressing cells, FRET antagonist read-out; AID 485270, 2010; in the data active = inhibition mostly above about 38%, no sharp cut-off; inactive = mostly below about 40%
# CHO parental Ca: ATP-evoked calcium signal inhibitors, parental CHO, primary screen, counter-screen for OX1R antagonist project, cell-based, fluorescence, Fluo-8 calcium dye. parental CHO-K1, ATP-induced calcium, Fluo-8 fluorescence. inhibition, % at 5.6 µM. actives 0.63% (n = 330,000);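 active = inhibition above that plate's mean sample inhibition plus 3 SD, cut at about 26% in these data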
#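 Assay system: untransfected parental CHO cell line. Also added: ATP agonist challenge. Dosing: one dose, 5.6 µM nominal. Measured by: Fluo-8 fluorescence. Read-out: % inhibition. Benchmarks: ATP wells versus no-ATP DMSO wells. Repeats: no replicates.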
# OX1R antag-2: OX1R (HCRTR1) antagonists, primary screen, fluorescence, CHO/OX1R cells, Fluo-8 calcium, orexin A; Fluo-8 calcium fluorescence; inhibition, % at 5 µM; actives 0.43% (n = 330,000);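 active = inhibition above its plate's threshold, mean inhibition of all tested compounds on the plate plus 3 SD, cut at about 37% in these data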
# TAAR1 ag: human TAAR1 agonists, primary screen, Fluo-8 calcium fluorescence, CHO RD-HGA16 cells; actives 0.99% (n = 360,000); activation, % at 3 µM; Trace amine-associated receptor 1 (Homo sapiens), Q96RJ0; AID 624467, 2012; vehicle wells 0%, saturating PEA agonist 100%;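 active = activation above the mean activation of all test compounds in the run plus 3 SD, cut at about 38% in these data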
# Target sequence (Q96RJ0 whole entry, looked up): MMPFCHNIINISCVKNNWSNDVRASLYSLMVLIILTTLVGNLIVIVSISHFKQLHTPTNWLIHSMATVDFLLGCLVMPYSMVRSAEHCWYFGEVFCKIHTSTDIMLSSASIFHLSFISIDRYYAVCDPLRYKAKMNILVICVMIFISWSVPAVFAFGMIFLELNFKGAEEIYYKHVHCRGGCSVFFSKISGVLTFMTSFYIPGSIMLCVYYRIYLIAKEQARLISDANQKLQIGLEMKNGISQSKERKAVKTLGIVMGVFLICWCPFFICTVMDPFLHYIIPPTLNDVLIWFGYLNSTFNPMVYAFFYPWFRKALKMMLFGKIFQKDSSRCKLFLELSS
#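 Repeats: no replicates (n 1) | Material: CHO-derived RD-HGA16 cells with stable Gα16 and human TAAR1 | Technique: Kinetic Fluo-8 calcium fluorescence | Schedule: 17-24 h seeding, 75 min 37 °C dye, 30 min RT | Evaluation: % activation from peak over basal fluorescence ratio, DMSO-to-PEA scaled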
# GPR7 antag: GPR7 receptor antagonists, primary screen, cell-based, fluorescence, single concentration | actives 1.1% (n = 290,000) | inhibition, % at 4.4 µM | GPR7-expressing cells, fluorescence antagonist assay | Neuropeptides B/W receptor type 1 (Homo sapiens), P48145; in the data active = inhibition above about 16%, passing the limit was not always enough;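 note: cells stimulated with the agonist NPW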
# TAAR1 antagonist: human TAAR1 antagonists, primary screen, Fluo-8 calcium fluorescence, CHO RD-HGA16 cells | antagonist | inhibition, % at 3 µM | actives 1.5% (n = 360,000) | AID 624466, 2012;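 active = inhibition above a per-plate cutoff, the mean inhibition of test compounds on that plate plus 3 SD, cut at about 49% in these data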
#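 Assay system: CHO-derived RD-HGA16 cells stably expressing human TAAR1 plus Gα16. Timing: 140 s kinetic read after compound, 140 s after agonist. Technique: kinetic Fluo-8 calcium fluorescence measurement. Measure: % inhibition of agonist calcium response.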
# TAAR1 nonsel count: nonselective antagonists in TAAR1 counter-screen cells, counter-screen for hTAAR1 antagonist project, cell-based, fluorescence, calcium. shares compounds with TAAR1 antagonist. counterscreen cell line, antagonist mode. inhibition, % at 3 µM. actives 77% (n = 2,400); in the data active = inhibition above about 22%;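 note: CHO-Ga16 host cells stimulated with ATP at an EC80 level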
# TAAR1 antag conf: human TAAR1 antagonists, retest of hits, confirmation, cell-based, fluorescence. shares compounds with TAAR1 antagonist. TAAR1-expressing cells, fluorescence antagonist read-out. inhibition, % at 3 µM. actives 40% (n = 2,400). AID 651785, 2012; in the data active = inhibition above about 49%;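 note: CHO-Ga16 host cells challenged with agonist PEA near its EC80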
# Ga16 nonsel ag: calcium activation in Ga16-expressing cells, counter-screen for TAAR1 antagonist project, cell-based, fluorescence | shares compounds with TAAR1 antagonist | agonist counterscreen | activation, % at 3 µM | actives 18% (n = 2,400); in the data active = activation above about 12%
# TAAR1 ag count: TAAR1 activation by candidate antagonists – cell-based, fluorescence, counter-screen for TAAR1 antagonist project | hTAAR1 cell line, agonist mode | shares compounds with TAAR1 antagonist | actives 2% (n = 2,400) | activation, % at 3 µM; in the data active = activation above about 37%;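 note: CHO cells stably expressing TAAR1 with calcium dye readout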
# Hits are given with their value; - = inactive; . = not tested or not shown. Compounds with a hit are over-represented: about 4.6% of the library has one in this group of screens.
SMILES,OX1R antag-1,CHO parental Ca,OX1R antag-2,TAAR1 ag,GPR7 antag,TAAR1 antagonist,TAAR1 nonsel count,TAAR1 antag conf,Ga16 nonsel ag,TAAR1 ag count
O=C(COc1ccccc1Cl)NC(=S)Nc1ccc(CN2CCOCC2)cc1,-,-,-,-,-,73,47,51,-,-
O=C(CN(Cc1ccccc1)C(=O)c1cccc([N+](=O)[O-])c1)Nc1c(Cl)cc(Cl)cc1Cl,-,-,-,-,-,-,.,.,.,.
O=C(CSc1ncnc2c1nnn2-c1ccc(F)cc1)NCc1ccco1,-,-,-,-,-,63.7,-,-,-,-
N#Cc1cc(NC(=O)c2ccc(Cl)cc2)ccc1Sc1ccccc1,.,.,.,-,.,73,35,-,-,-
O=C(Cc1ccc(Br)cc1)Nc1ccccc1Sc1ccccc1,-,-,-,-,-,58.0,-,-,-,-
Cc1cc(N2CCN(C(=O)OC(C)(C)C)C[C@@H]2C)ccc1Br,.,.,.,-,.,-,.,.,.,.
O=C(Nc1cc([N+](=O)[O-])ccc1O)c1ccc2c(c1)C(=O)N(Cc1ccco1)C2=O,-,-,-,-,-,-,.,.,.,.
COC(=O)N1C[C@H](Oc2cccc3ccccc23)[C@H]2C[C@@H]1c1ccccc1O2,.,.,.,-,.,-,.,.,.,.
C[C@H](O)C#Cc1cnc2c(c1)C(=O)N([C@H](C)CO)C[C@@H](C)[C@@H](CN(C)Cc1ccc(-c3ccccc3)cc1)O2,.,.,.,-,.,-,.,.,.,.
CC12CCC(=O)N1C(C(=O)OCC(=O)Nc1ccc(Cl)c(Cl)c1)CS2 (centres undefined),-,-,-,-,-,-,.,.,.,.
CC1CCc2c(nc3ncnn3c2NCCc2ccccc2F)C1 (centres undefined),-,-,-,-,-,-,.,.,.,.
O=C(Nc1ccc(Cn2cccn2)cc1)c1ccc(COc2ccccc2Br)cc1,-,-,-,-,-,88,37,66,-,-
COc1ccc2[nH]c(=O)c(CN(CC3CCCO3)C(=O)Nc3ccc(F)cc3)cc2c1 (centres undefined),.,.,.,-,-,81,52,66,16,-
COc1ccc(C(=O)N/N=C/c2ccc(OC)c(OS(=O)(=O)c3ccccc3)c2)cc1,-,-,-,-,-,71,-,-,-,-
Cc1ccc(-c2csc(N3CCC[C@@H]3C(=O)NCCn3c(-c4ccncc4)nc4ccccc43)n2)cc1,-,-,-,-,-,62.4,26.1,49.5,-,-
COc1ccc2cc(-c3cc(C(=O)OCC(=O)NC4CCS(=O)(=O)C4)c4ccccc4n3)ccc2c1 (centres undefined),-,-,-,-,-,58.9,40.9,51.4,11.8,-
C=CCNC(=O)c1ccccc1NC(=O)c1ccc(Cl)c(S(=O)(=O)Nc2ccccc2)c1,-,-,-,-,-,54.6,27.9,-,-,-
COC(=O)[C@]12C[C@H](CC(=O)N3CCCC3)C(=O)N(Cc3ccc4c(c3)OCO4)C1=C[C@H](COCc1ccccc1)O[C@@H]2C,.,.,.,-,.,-,.,.,.,.
